# Reference: the EternaBench riboswitch data
# Test system: MS2 coat protein
# Assay: apparent Kd, MS2 coat protein; higher = weaker binding; RNA-MaP array; FMN 200 µM where present
# How it was run: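 Binding was read on Illumina sequencing-chip clusters where stalled E. coli RNA polymerase had transcribed each design. A titration of SNAP-549-labelled MS2 coat protein began at 0.7 or 1.5 nM and doubled to 3 µM, once without ligand and once with constant ligand, in 100 mM Tris-HCl pH 7.5, 80 mM KCl, 4 mM MgCl2, BSA, DTT, yeast tRNA and Tween-20. The apparent Kd is the median of filtered per-cluster binding-curve fits, based on green signal normalised to red-channel RNA signal and control-cluster median Fmax.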
# [1] = designed as: ON switch for flavin mononucleotide, no ligand
# [2] = ligand present: flavin mononucleotide, designed as: ON switch for flavin mononucleotide
# [3] = designed as: OFF switch for flavin mononucleotide, no ligand
# [4] = ligand present: flavin mononucleotide, designed as: OFF switch for flavin mononucleotide
Sequence,apparent Kd [1] [nM],apparent Kd [2] [nM],apparent Kd [3] [nM],apparent Kd [4] [nM]
UUUGGGUGGCUGGAGGAUAUCCUUGUUGUUACAUGAGGAUCACCCAUGUGCCGCGCGGUUCGCGAGGAGAAGGCUGGCGGCCGUU,331,61.3,,
UGUCGGAGCAGAGGAUAUUACAUGAGGAUCACCCAUGUAUGAACCAAUAGCUGGAAACGGCAAUGUAAGAAGGCUGCUCCGACA,,,13.1,171
AUACCACGAGGAUAUCGUCUAUAAUACAUGAGGAUCACCCAUGUUAUAUCUGUAAUGUUUCGAGAAGGCGUGUGUU,,,18.9,14.6
AACAAGUUAGGAUAUGCUGCUCGUCACAAAAGUGAUGAGUAGCAGAAGGAACAUGAGGAUCACCCAUGUAAAGA,,,29.3,23.7
UUAUUAUAUGUAGGAUAUGCAUAUUAUUAUUGUGCAGAAGGACAUGAGGAUCACCCAUGUAUAUUAUUAUUAUAUAUUAUAUGU,,,25.7,30.2
CUUUCGUGAGGAUAUCAGUAGUAAUAAUAUAAAAUUACUACUGAGAAGGCACAUGAGGAUCACCCAUGUUCCUC,,,24.5,114
UCAUAUAUACAAGGAUAUCAAUUAUUUAUACAUCCUACAUGAGGAUCACCCAUGUUUUUAUAUUUUGAGAAGGUGUAAUGUCUU,21.1,27.5,,
UGAUCUUACAUGAGGAUCACCCAUGUAGGCCAGUAACUAACCAGAAGGCACGUAGAGUAAAACAGUGAGGAUAUGGAUGACAUA,11.7,6.32,,
AGAAAACAUGAGGAUCACCCAUGUGAGGAUAUCGAUGUCCAAGGCCGGGUGCGGGACUCGAGAAGGCACUUGGG,,,75.5,38.7
GUGCGGUGAGGAUAUACGUAGGUACAGAUCUGUGUGUUCCUACAUGAGGAUCACCCAUGUAGAAGGCAUGGCAC,,,49.6,136
UGGUGAUUUGUAGGAUAUGGAAAUAUAUUAUAACCAGAAGGACAUGAGGAUCACCCAUGUGAUAGAGUUUUUUUUUUUUCUCCU,,,31.5,14.1
CUCGAGUUAGGAUAUCGAACGUAACAAGCGGGAACUCCCGCCGAGAAGGAACAUGAGGAUCACCCAUGUGAAAA,,,23.2,22.2
UGUUAUUAGACAGGAUAUUGAAUGUUAAGUAUUAACAUGAGGAUCACCCAUGUAUUUGAUUGGUACAAGAAGGGUCAUGUUCCU,431,649,,
UGUCGGAGCAGAGGAUAUUACAUGAGGAUCACCCAUGUAUGAACCAAAAGCUGGAAACAGCAAUGUAAGAAGGCUGCUCCGACA,,,11.8,123
GUCAGCUCGUGAGGAUAUACAUGUGCUGGAUACAGCAUUAAAUAAUUCACAUGAGGAUCACCCAUGUAGAAGGCACGAGCUGAU,,,17.9,42.9
AGACAGUCAGGAUAUACAUGAGGAUCACCCAUGUUGAGAUGUGAAAGGGCAGGAAUAGGUAGAAGGGACGAGAG,,,34.6,33.7
CGGGAUUCCUGAGGAUAUGGAGCUGUCUACCUGGGCGACAUGAGGAUCACCCAUGUAGAACGCCUCCAGAAGGCAGCGAGAUUG,,,27.3,23.8
GCAGGUUAAGUCAGGAUAUACCUAUGGAUACAUAGGUAGAAGGGACAUGAGGAUCACCCAUGUGACUCGCCUGC,,,26.9,95.8
GAAUAGGCAGGAUAUACAUGAGGAUCACCCAUGUGCUUGCGCUAGGCACGUGAACAACGUAGAAGGGCCUAGAC,,,14,22.8
AUAUAUAUAUCAGGAUAUGGACAGGCCUGUCCGUAUUGAGACAGUAACAUGAGGAUCACCCAUGUCCAGAAGGGAUCUAUAUAU,,,40.5,49.4
AUUCCCAACCAGAAGGACAUGAGGAUCACCCAUGUAGGAUAUGGGUGGGUGACCCGAACUUGGACGACAUCACAAUUCUCACAC,55.6,9.49,,
AAUAACAGAGGAUAUACUAUUUUAUGUGUUUGUUGUUUUGAACAUGAGGAUCACCCAUGUAGAAGGCUGAGUAA,,,27.9,30.3
CCACCUCCUGAGGAUAUUGCAUCACCCGACUGAUAAGAAGGCAGAACAUGAGGAUCACCCAUGUGGGUACUCAC,,,84,87.1
CUCUUGUGAGGAUAUCAGUAGUAAAAAAAUAAAAUUACUACUGAGAAGGCACAUGAGGAUCACCCAUGUACCUU,,,22.9,22.7
AAUAUGUUGCAGAAGGCUAUAUUGUUGUAGUACCUCAUGACAUGAGGAUCACCCAUGUUUGUGUUGGAGGAUAUGCAAUAUAUU,,,7.82,7.07
AAAAAUGGAGGAUAUACAUGAGGAUCACCCAUGUGUGACUAUACUAUGCGCUCUUCAGGUAGAAGGCCAAAAAA,,,28.4,39.4
GGAUAGGACAGAGGAUAUACGUGCUAGAGACACUAGCAAAAUUUCCUCACAUGAGGAUCACCCAUGUAGAAGGCUGUCCUAUCG,,,15.4,405
AUCAGCUCGUCAGGAUAUACGUCACUGCCUCAGCAGUGUGGUAAGAUCACAUGAGGAUCACCCAUGUAGAAGGGACGAGCUGAU,,,15.5,299

Sequence,apparent Kd [1] [nM],apparent Kd [2] [nM],apparent Kd [3] [nM],apparent Kd [4] [nM]
AUAAUUAUAUAUUUCACAAGAAUCAGAAGGCGUUACAUGAGGAUCACCCAUGUUUUGUAUAGUAACGAGGAUAUGAUAUGGAAA,,,15.2,14
GGUUGACAUAGUCAUCCUUAACGAACAUGAGGAUCACCCAUGUAGGAUAUGCUACUCAAAGAGUAGCAGAAGGGCGUGUGUCUU,,,28.3,36.1
AAGGAUAGAGGAUAUACGUAGAUACAGAUUCAUGUAGAACUACAUGAGGAUCACCCAUGUAGAAGGCUAUCCUA,,,28.8,299
GGACGUCACAUGAACAUGAGGAUCACCCAUGUAAAUUCUCAUGAGGAUAUGGAUCCUAAUUGGAUCCAGAAGGCAUGGACGUCC,960,373,,
UUGGACGUCGUAGGAUAUGUAGGAUAGUCCUACAUGAGGAUCACCCAUGUUGACAUGGAAGAAGGACAGAAGGACGAUGUCCAU,553,35.4,,
GCUUCACAUGAGGAUCACCCAUGUCUUCGGAGUCGAGGAUAUGGUAACUGUAAACAGUUGCCAGAAGGCGAGGAGC,59.6,35.5,,
AACUGGUGUGAGAAGGGACGUAUCUCCAUGAGGGCAGGGCUAUUAGAGAAGUCAGGAUAUCACAUGAGGAUCACCCAUGUGACG,,,8.33,9.02
GGAUCGUAAGGAUAUACAUGAGGAUCACCCAUGUGGAUCUAACGGGUCGCCAAGUCGUGUAGAAGGUGCCGUCU,,,22.7,20.6
AGGAAGUGAGGAUAUGCAGUGGCCUGUAGACGCAAGCACUUGUAGAAGGCACAUGAGGAUCACCCAUGUUUAAA,,,35.8,34.2
CGAUGAGGUGUGAGGAUAUCGUGUUCGAAAGAACGUGAGAAGGCACAUGAGGAUCACCCAUGUGAACCUUGUCG,,,16.9,18.8
GUGCUACAGCGGCGCACGAGACAUGAGGAUCACCCAUGUGACAGAAGGGACUUGUUAAAGGUAGGUCAGGAUAUGUCUUAAAAG,291,81.4,,
AAGAAACAUGAGGAUCACCCAUGUCGAGAGAGACGAGGAUAUCUGAAUCGAUUAGAUUACGGAGAAGGCGUGAAAA,29.4,23.4,,
UUAAUUAAUUAAUUGCAGUUACAUGAGGAUCACCCAUGUAUAUAGGAUAUCGUCAGGAAUACUGACGAGAAGGAUAUACUCUGC,,,21.6,26.7
CUUUCAUUUUAGGAUAUCGAGUUGGCGAUAGCUCGAGAAGGGAAUACAUGAGGAUCACCCAUGUCGGGUCACGU,,,177,173
GUCCAACAUGAGGAUCACCCAUGUGAGGAUAUGCGAAUUUCAUCAAAAGAUGAAAUUUGCAGAAGGCACAGGAC,,,20.2,32.8
AUAUGGAAUACAGGAUAUGUAAGUUUUAAGUGUAUUGGUUAUUACUUAACAACAGAAGGGUAUUACAUGAGGAUCACCCAUGUA,12.8,10,,
UUAAUUAAUUAAUUGCAGUUUACAUGAGGAUCACCCAUGUAUAAGGAUAUGCAGUGGAAUACACUGCAGAAGGUAUACAUCUGC,,,19.5,35.2
GUCGAGUGAGGAUAUGGUGAGUAGUGCCUGAGCGCUGCUCACCAGAAGGCACAUGAGGAUCACCCAUGUAUGAC,,,18.2,23.9
GGAAUACAUGAGGAUCACCCAUGUAAGGAUAUGCUGAUUAAAUUGGAUUAAUUAUGCAGCAGAAGGUACAAAAG,,,78.7,79.6
CGUCGUCUACGACGCACAUGAGGAUCACCCAUGUGGCAGACACAGGAUAUCCGUUGGAAUGUCCAGGAGAAGGGUGAUCGCAUA,38.6,77.5,,
AAAUAAAGCAGUGUAUUAAUAUAACAUGAGGAUCACCCAUGUAGAAGGCUCGAGCAAUAUGCUCGAGAGGAUAUACAACACUGC,,,7.3,7.18
CAGAAGUCAGGAUAUGCUGCUCGUCACUUGCGUGAUGAGUAGCAGAAGGGACAUGAGGAUCACCCAUGUAAAGU,,,55.6,121
UCGAUCGUAUGAGGAUAUGGUACACAAAGUGUACCAGAAGGCAUGUCAAUAGACAUGAGGAUCACCCAUGUAUUAUCGAUCGAA,361,51.7,,
AUUGGUUUGCGAGGAUAUGCUAAUAGUAAGUAUGCAGAAGGCGCGUUACAUAGAACCUCUAGUUACAUGAGGAUCACCCAUGUU,,,46.2,45.4
GUCAGCUCGUCAGGAUAUACAUGAUAGAUCGAUUAAUUAAUUAAUUUAACAUGAGGAUCACCCAUGUAGAAGGGACGAGCUGAU,,,109,84.2
UGGUCAUCAUCAGGAUAUUAACAUGGGCUACAUUAAGAAGGGAUAGUGAGAUACGAACUGAAACAUGAGGAUCACCCAUGUUGU,105,51.9,,
UGGCCUUUAGGAUAUCGGGUCUUUAACAUGAGGAUCACCCAUGUGGCACUCUCUUGAGAACGAGAAGGAAAACCCG,,,23.2,23.7
